An excerpt weighted towards active compounds, which were near 1.9% of everything screened.
VIM-2 inh – inhibitors of Pseudomonas aeruginosa VIM-2 metallo-beta-lactamase. inhibition, % at 5.6 µM. AID 1527. 0.89% of 290,000 active. purified VIM-2, nitrocefin hydrolysis, epi-absorbance fluorescence;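 active = inhibition above the mean of all tested compounds plus 3 SD, cutoff set per screening run, cut at about 7.5% in these data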;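 note: red hydrolysis product quenches plate fluorescence so inhibitors raise well fluorescence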
IMP-1 inh – inhibitors of Pseudomonas aeruginosa IMP-1 metallo-beta-lactamase; purified IMP-1, nitrocefin hydrolysis, epi-absorbance fluorescence; inhibition, % at 5.6 µM; 0.45% of 290,000 active; AID 1556;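 active = inhibition above the mean plus 3 SD of all compounds in the same screening run, cut at about 4.5% in these data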
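Assay system: purified IMP-1; Quantity: IMP-1 0.2 nM before substrate addition; Medium: HEPES buffer pH 7.1 with ZnSO4 and Brij 35; Incubation: 15 min enzyme–compound preincubation, then 25 min nitrocefin reaction, 25 °C; Signal: fluorescence quenching readout, ex 480/em 530 nm; Controls: DMSO with and without IMP-1; Repeats: singlicate testing.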
NadD inh – inhibitors of Staphylococcus aureus NadD; 0.78% of 360,000 active; inhibition, % at 20 µM; purified NadD enzyme, colorimetric absorbance read-out; AID 602399; in the data active = inhibition above about 26%
HCV core dimer – HCV core protein dimerization inhibition; TR-FRET GST/Flag-core106 dimerization, 1536-well; 0.33% of 300,000 active; inhibition, % at 5 µM;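 active = inhibition above the mean of all tested compounds plus 3 SD, set per screening campaign, cut at about 45% in these data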
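test system = GST/Flag-tagged HCV core106 proteins | probe or stimulus = Eu donor and XL665 acceptor anti-tag antibodies | times = compound-protein-antibody incubation 4 h at 22.5 °C | signal = TR-FRET, excitation 340 nm, emission 617 and 671 nm | measure = percent inhibition of core106 dimerization signal | controls = wells lacking GST-core106 and wells with excess unlabelled core106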
NadD conf – NadD (S. aureus) inhibition, single concentration confirmation. shares compounds with NadD inh. purified S. aureus NadD, colorimetric enzyme assay. inhibition, % at 20 µM. 13% of 2,000 active; in the data active = inhibition mostly above about 42%, no sharp cut-off; inactive = mostly below about 42%
A number is an active result; . = inactive; / = no result shown.

SMILES	VIM-2 inh	IMP-1 inh	NadD inh	HCV core dimer	NadD conf
COc1ccc(NS(=O)(=O)c2cc(NC(=O)/C=C/c3cc(OC)ccc3OC)ccc2N2CCCCC2)cc1	.	.	39	.	.
OC1(c2cccs2)CN(c2ccc(Br)cc2)C2=[N+]1CCCS2 (stereo not drawn)	.	.	.	.	/
Oc1nc(Nc2ccc(Cl)cc2Cl)sc1/C=C1\C=Nc2ccccc21	.	.	42	.	.
CCOC(=O)c1ccccc1NC(=O)c1ccc2c(SCC(=O)O)c3c(nc2c1)CCCC3	.	.	30	.	62
Cc1cc(C)cc(-n2c3nc4ccccc4nc3c3c(=O)n(Cc4ccco4)cnc32)c1	.	.	33	60	.
CC[N+](CC)(CC)CCCCOc1ccc2c(c1)C(=O)c1cc(OCCCC[N+](CC)(CC)CC)ccc1-2	.	.	31	.	.
NS(=O)(=O)c1ccc(CCNC(=O)CCCCCn2c(=S)[nH]c3ccc(Br)cc3c2=O)cc1	.	.	31	.	.
OCCCn1c(C2CCCN2c2nc(-c3ccc(Cl)cc3)cs2)nc2cc(Cl)c(N3CCCCC3)cc21 (stereo not drawn)	/	/	33	.	.
COCCn1c(=N)c(C(=O)NCCc2ccc(OC)cc2)cc2c(=O)n3cccc(C)c3nc21	.	.	.	.	/
COc1ccc(CNC(=O)CN(C(=O)CCC(=O)Nc2nccs2)c2ccc(C)cc2)cc1	.	.	.	.	/
N#C/C(=C\c1cn(-c2ccccc2)nc1-c1cc2ccccc2o1)c1nc2ccccc2[nH]1	.	.	29	.	.
COc1ccc2[nH]c(C(=O)O)c(CCC(=O)O)c2c1	.	.	.	.	/
CC(C)(C)S(=O)N1Cc2cc(C(=O)NCc3ccc(Oc4ccccc4)cc3)nc(-c3cccc(-c4cc5ccccc5o4)c3)c2[C@H]1CCO (stereo partly drawn)	/	/	35	/	.
CCCCC(=O)Nc1nc(C)c(-c2csc(Nc3cc(Cl)ccc3OC)n2)s1	.	7.6	34	.	.
CCCCCNC(=O)c1cn(CC)c2cc(N3CCN(C)CC3)c(F)cc2c1=O	.	.	.	.	/
O=C(CNC(=O)c1ccc(Cl)cc1Cl)OCc1ccccc1	/	/	.	.	/
COc1ccccc1-n1ccnc(SCC(=O)NCCc2ccccc2)c1=O	/	/	.	.	/
CCCS(=O)(=O)NC(=O)C1(C)CCN(C(=O)CSc2ccccc2)C1 (stereo not drawn)	/	/	.	/	/
Cc1cc2[nH]c(=O)c(=O)[nH]c2cc1S(=O)(=O)N1CCN(c2ccccc2F)CC1	.	.	.	.	/
CCN(CC)c1nc2c3c(nc4c(c3c1C#N)CC(=O)N4c1ccc(Cl)cc1)NC(C)=N2	.	.	45	.	.
CC(=O)c1cc(C#N)c(SCCC(C)C)nc1C	.	.	.	.	/
Cc1ccc2nc(CSc3nc(C)nc4c3oc3ccccc34)[nH]c2c1	/	/	.	/	/
COc1ccc(/C=C/C(=O)NC(=S)NNC(=O)[C@H]2C[C@@H]2c2ccccc2)cc1OC	.	.	59	.	.
O=C(Nc1ccc(N2CCCC2)cc1)c1ccc(Br)cc1	.	.	29	.	.
COC(=O)c1ccc2c(c1)N(Cc1nc(-c3ccc(Cl)cc3)oc1C)C(=O)C1CCCN21 (stereo not drawn)	/	/	45	.	.
SMILES	VIM-2 inh	IMP-1 inh	NadD inh	HCV core dimer	NadD conf
COc1ccc(C(=O)/C=C/c2ccc(OCc3ccccc3)cc2)cc1CSCC(=O)O	.	.	26	/	.
O=C(Nc1ccc(S(=O)(=O)Nc2nccs2)cc1)c1ccc(N2C(=O)c3ccccc3C2=O)cc1	.	.	62	54	.
CCn1c(SCC(N)=O)nc2sc3c(c2c1=O)CCCC3	.	.	.	.	/
Cn1ccc(C(=O)Nc2cccnc2Cl)n1	.	.	.	/	/
O=C(NNC(=O)c1cc2cc(Br)ccc2oc1=O)c1ccc(O)cc1O	.	.	29	.	58
Cc1cccc(C(=O)N[C@H](C(=O)Nc2nc3ccc(S(C)(=O)=O)cc3s2)C(C)C)c1	.	.	.	.	/
O=C(Nc1ccc(N2CCCCC2)c(S(=O)(=O)Nc2ccccc2Cl)c1)c1cccnc1	/	/	.	/	/
CC1(C)Cc2c(sc(NC(=O)C(=O)NCCCN3CCOCC3)c2C(N)=O)CO1	.	.	.	.	/

High-throughput results: PubChem, several laboratories
